Results of several laboratories.
Each line is one published result; the experiments were not run side by side.
Target: Mitogen-activated protein kinase kinase kinase kinase 4 (MAP4K4, Homo sapiens, UniProt O95819)

With CN(C)c1ncnc(-c2ccc3nc(Nc4cc(CN5CCN(C(=O)CC(F)(F)F)CC5)ccn4)[nH]c3c2)c1Cl the remaining binding was 100% (cell-free assay, competition with immobilised ligand; 1 µM).
C=CC(=O)N1CCC(C(=O)NCC(=O)N2CCN(c3nc(-c4cnc(N)nc4C(F)F)nc(N4CCOCC4)n3)CC2)CC1 has a remaining binding of 80% (binding, competition with immobilised ligand; 1 µM).
Nc1ncc2c(n1)-c1c([nH]c3ccc(C#CC4CC4)cc13)CCCC2 gave a remaining binding of 90% (binding, competition with immobilised ligand; 1 µM).
O=C(Nc1c[nH]nc1C(=O)NC1CCNCC1)c1cc(F)cc(F)c1 has a remaining binding of 100% (binding, competition with immobilised ligand; 1 µM).
CCc1ccccc1C(=O)Nc1n[nH]c2c(C)c(F)c(C3C(C#N)=C(C)N(C)C(C)=C3C#N)cc12 gave a remaining binding of 100% (cell-free assay, competition with immobilised ligand; 1 µM).
For COc1ncc2cc3ccccc3nc2c1C#N, the remaining binding was 91% (cell-free assay, competition with immobilised ligand; 5 µM).
O=C1CCc2cc(Nc3cc(OC4CCOCC4)c([N+](=O)[O-])cc3Cl)ccc2N1 gave a remaining binding of 100% (cell-free assay, competition with immobilised ligand; 1 µM).
F[C@@H]1CCN(c2nccc(-c3cnn4ncccc34)n2)C1 gave a remaining binding of 76% (binding; 1 µM).
The remaining binding of c1cncc(-c2cccc(Nc3nccc(NC4CCCCC4)n3)c2)c1 is reported as 26% (binding, competition with immobilised ligand; 10 µM).
The remaining binding of CC1CCCN1c1nccc(-c2cnn3ncccc23)n1 (stereo not drawn) is reported as 100% (binding; 1 µM).
With O=C(c1ccc(Nc2ncc(Cl)c(-c3cc4ccccc4s3)n2)cc1)N1CCC(N2CCCC2)CC1 the remaining binding was 34% (binding, competition with immobilised ligand; 1 µM).
CNC(=O)[C@@H]1CC[C@@H](n2c(-c3ccc4cnccc4c3)nc3ccc(C(=O)NCc4cccc(C(N)=O)c4)cc32)C1 gave a remaining binding of 100% (binding, competition with immobilised ligand; 1 µM).
CN(c1nccc(-c2cnn3ncccc23)n1)C1CC1 has a remaining binding of 13% (binding; 1 µM).
O=C(c1ccc(Nc2ncc(Cl)c(-c3ccc(Cl)s3)n2)cc1)N1CCC(N2CCCC2)CC1 gave a remaining binding of 26% (binding, competition with immobilised ligand; 1 µM).
FC(F)(F)c1ccc2c(c1)nc(-c1cccnc1)n2C1CC1 has a remaining binding of 100% (cell-free assay, competition with immobilised ligand; 1 µM).
With C[C@H]1CCN(c2nccc(-c3cnn4ncccc34)n2)C1 the remaining binding was 98% (binding; 1 µM).
O=C(NCCCN1CCOCC1)c1ccc(Nc2nccc(-c3cc4ccccc4s3)n2)cc1 gave a remaining binding of 100% (binding, competition with immobilised ligand; 1 µM).
With CN(C)c1ncc(F)c(-c2cnn3ncccc23)n1 the remaining binding was 100% (binding; 1 µM).
For CC(=O)N1CCC(c2ccc(C(=O)NC(=N)N)cc2C(F)(F)F)CC1, the remaining binding was 100% (cell-free assay, competition with immobilised ligand; 1 µM).
N[C@H]1CCN(c2nccc(-c3cnn4ncccc34)n2)C1 gave a remaining binding of 100% (binding; 1 µM).
For C[C@H](c1cccc(C#N)c1)n1cc(Cl)cc(C(N)=O)c1=N, the remaining binding was 100% (cell-free assay, competition with immobilised ligand; 1 µM).
